Ends that are not written are not given here.
Tests used:
[1] = system: MRGPRX4 (HTLA-MRGPRX4 cells); assay: Tango assay; assay type: cell-based; details: nateglinide 30 μM, 16 h, 37°C, three experiments
Summary of the method: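 Tango line from HTLA cells (HEK-293T with β-arrestin2-TEV) stably transfected with MRGPRX4-Tango, single-cell cloned, surface FLAG confirmed by flow. Cells plated at 50,000/well on poly-L-lysine in triplicate, antibiotic-free medium, 6 h at 37°C, then agonist 16 h at 37°C; Bright-Glo luminescence. Ca2+ traces: Calcium 6 loading 2 h 37°C, 1 h room-temperature equilibration, FLIPR imaging every 1 s over 5 min.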

[2] = system: MRGPRX4 (HTLA-MRGPRX4 cells); assay: Ca2+ mobilization in HTLA-MRGPRX4 cells; assay type: cell-based; details: nateglinide 30 μM, AG-30/5C 10 μM, compound 48/80 30 μg/mL; FLIPR-Tetra; representative traces
Summary of the method: (§1)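 HTLA cells (HEK-293T stably expressing β-arrestin2-TEV) were stably transfected with the MRGPRX2-Tango or MRGPRX4-Tango plasmid, and a single-cell-derived clone was checked for receptor expression by anti-FLAG flow cytometry. Cells were plated at 10^4 per well on collagen and grown 24 h at 37°C, then loaded with Calcium 6 dye for 2 h at 37°C. After 1 h equilibration at room temperature, test compound was added and fluorescence imaged every 1 s for 5 min on FLIPR-Tetra.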

[3] = system: IgE-mediated MC degranulation; details: cited from earlier work
[4] = system: MRGPRX2 (HTLA-MRGPRX2 cells); details: cited from earlier work
[5] = system: MRGPRX2 (RBL-2H3 cells stably expressing MRGPRX2); assay: RBL-MRGPRX2 degranulation; assay type: cell-based
Summary of the method: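 RBL-2H3 cells stably expressing MRGPRX2 were kept in 1 mg/mL G418. Cells were seeded at 5 × 10^4 per well and cultured overnight with or without pertussis toxin (100 ng/mL, 16 h), then washed twice into HEPES buffer with 0.1% BSA. Optional resveratrol was 100 μM for 5 min. Cells were stimulated with test compound for 30 min at 37°C, and β-hexosaminidase release was measured with 1 mM PNAG (1 h, 37°C) at A405 as percent of total.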

[6] = system: LAD2 cells (human MC line, endogenously expressing MRGPRX2); assay: LAD2 degranulation; assay type: cell-based; details: resveratrol 100 μM, 5 min, 30 min
Summary of the method: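 LAD2 cells were grown in StemPro-34 with rhSCF (100 ng/mL), washed, and seeded at 10^4 per well in HEPES buffer with 0.1% BSA. Where used, resveratrol pretreatment was 100 μM for 5 min, followed by stimulation with test compound for 30 min at 37°C. Supernatant or Triton X-100 lysate of unstimulated cells (total) was incubated with 1 mM PNAG for 1 h at 37°C, stopped with carbonate buffer, and read at A405. Result is percent β-hexosaminidase release; three experiments.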

[7] = system: MRGPRX2 (HTLA-MRGPRX2 cells); assay: Tango assay; assay type: cell-based; details: resveratrol 100 μM, 5 min
Summary of the method: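 HTLA cells (HEK-293T expressing β-arrestin2-TEV) stably transfected with MRGPRX2-Tango; single-cell clone, surface FLAG checked by flow. 50,000 cells/well on poly-L-lysine, triplicate, antibiotic-free medium, 6 h at 37°C; resveratrol 100 μM 5 min where used, then agonist 16 h at 37°C; Bright-Glo luminescence. Ca2+: Calcium 6 dye 2 h 37°C, 1 h room temperature, FLIPR read every 1 s for 5 min. Mean ± SEM, three experiments.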

[8] = system: MRGPRX2 (HTLA-MRGPRX2 cells); assay: Ca2+ mobilization in HTLA-MRGPRX2 cells; assay type: cell-based; details: compound 48/80 30 μg/mL, AG-30/5C 10 μM, Icatibant 30 μg/mL; FLIPR-Tetra; representative traces
Summary of the method: as §1

[9] = system: MRGPRX2 (RBL-MRGPRX2 cells); assay: Ca2+ mobilization in RBL-MRGPRX2 cells; assay type: cell-based; details: PTx 100 ng/mL, 16 h, Indo-1, agonist compound 48/80 1 μg/mL, AG-30/5C 1 μM or Icatibant 20 μg/mL, representative traces
MRGPRX2 (human MC) = details: cited from earlier work
[10] = treatment of hereditary angioedema; cited from earlier work
[11] = mice; cited from earlier work
MRGPRX2 = details: LL-37 as agonist; cited from earlier work

## CC(C)[C@H]1CC[C@H](C(=O)N[C@H](Cc2ccccc2)C(=O)O)CC1 [nateglinide]
[1]; AG-30/5C 10 μM, compound 48/80 30 μg/mL
  β-arrestin-mediated gene expression via MRGPRX4 (Tango), in words: induces β-arrestin-mediated gene expression
[1]
  increase in β-arrestin-mediated gene expression via MRGPRX4: > 100 fold
[2]
  Ca2+ mobilization via MRGPRX4: causes an increase in Ca^2+ mobilization

## Oc1ccc(/C=C/c2cc(O)cc(O)c2)cc1 [resveratrol]
[3]
  inhibition of IgE-mediated MC degranulation: activates sirtuin 1 (sirt1) to inhibit IgE-mediated MC degranulation
[4]; NIH Clinical Collection library (NCC-1) screen
  inhibition of constitutive MRGPRX2-mediated Tango: inhibitor of constitutive MRGPRX2-mediated Tango
[5]; resveratrol 100 μM, 5 min, Icatibant 20 μg/mL, 30 min
  inhibition of Icatibant-induced degranulation, RBL-MRGPRX2: significant (p≤ 0.05 and p≤ 0.001) inhibition
[5]; resveratrol 100 μM, 5 min, compound 48/80 1 μg/mL or AG-30/5C 1 μM, 30 min
  inhibition of compound 48/80- and AG-30/5C-induced degranulation, RBL-MRGPRX2: significantly (p ≤0.05, 0.01 and 0.001) reduced degranulation
[6]; Icatibant 20 μg/mL
  inhibition of Icatibant-induced degranulation, LAD2: significant (p≤ 0.05 and p≤ 0.001) inhibition
[6]; compound 48/80 1 μg/mL or AG-30/5C 1 μM
  inhibition of compound 48/80- and AG-30/5C-induced degranulation, LAD2: significantly (p ≤0.05, 0.01 and 0.001) reduced degranulation
[7]; AG-30/5C 10 μM overnight
  effect on AG-30/5C Tango response: no effect on Tango
[7]; compound 48/80 3.0, 10 and 20 μg/mL overnight
  inhibition of compound 48/80-induced β-arrestin gene expression (Tango): significant (p≤ 0.01 and p≤ 0.001) inhibition

## Icatibant
[8]
  peak Ca2+ mobilization, high concentration: induced Ca^2+ mobilization although the peak was much shorter than compound 48/80
[4]; HTLA cells expressing MRGPRX2-Tango
  β-arrestin-mediated gene expression (literature): does not activate β-arrestin-mediated gene expression
[5]; RBL-MRGPRX2, PTx 100 ng/mL, 16 h, agonist compound 48/80 1 μg/mL or AG-30/5C 1 μM (p ≤ 0.001), or Icatibant 20 μg/mL
  effect of pertussis toxin on agonist-induced degranulation: completely blocked
[9]
  effect of pertussis toxin on agonist-induced Ca2+ mobilization: completely blocked Icatibant-induced degranulation but not Ca^2+ mobilization
MRGPRX2 (human MC)
  MC degranulation via MRGPRX2 (literature): promotes MC degranulation via MRPGRX2
[10]
  injection site pseudo-allergic drug reaction: injection site pseudo-allergic drug reaction in nearly every patient

## LL-37
[11]
  vaccine adjuvant activity: safe and effective vaccine adjuvant in mice
MRGPRX2 (human MC)
  activation of human MC via MRGPRX2 (literature): activate human MC
MRGPRX2
  receptor phosphorylation, desensitization and internalization: resistant to phosphorylation, desensitization and internalization

## human β-defensin 3: host defense peptide (GIINTLQKYYCRVRGGRCAVLSCLPKEEQIGKCSTRGRKCCRRKK; ends and bridges not checked; cysteine pairing not given here; UniProt P81534 23-67, looked up)
MRGPRX2 (human MC)
  effect of PTx on MC degranulation and Ca2+ mobilization (literature): inhibits MC degranulation in response to host defense peptide, human β-defensin 3 without affecting Ca^2+ mobilization

Source: PMC6369923 (Journal of immunology (Baltimore, Md. : 1950), 2019)
